Results reported in ChEMBL document CHEMBL2150940, “Mechanism-based design, synthesis and biological studies of N⁵-substituted tetrahydrofolate analogs as inhibitors of cobalamin-dependent methionine synthase and potential anticancer agents” (Eur J Med Chem, 2012).

What was measured:
KB = test: Antiproliferative activity against human KB cells after 48 hrs; type: functional, cell-based
Procedure, shortened: (§1)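 Cells kept in RPMI-1640 with 10% fetal bovine serum, penicillin (100 units mL⁻¹) and streptomycin at 37 °C in humidified 5% CO₂. Exponentially growing cells were exposed to a range of compound concentrations for 48 h. Growth inhibition was read by MTT and SRB assays. Values are means of three independent experiments.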

Methionine synthase = Methionine synthase (Homo sapiens, UniProt Q99707); test: Inhibition of methionine synthase in human HL60 cells using L-homocysteine as substrate incubated for 3 hrs prior to substrate addition measured after 10 mins spectrophotometric analysis; type: cell-based, HL-60
Procedure, shortened: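 HL60 cells (1 × 10⁶/well) were serum-starved, then exposed 3 h to varied compound concentrations, lysed in HEPES pH 7.5 buffer and cleared at 4 °C. Lysate was mixed with potassium phosphate pH 7.2, DTT, 5-methyltetrahydrofolate, SAM and hydroxocobalamin (stock levels given) and preincubated 5 min at 37 °C. L-homocysteine started a 10 min 37 °C reaction. HCl/formic acid stop at 80 °C 10 min; A350 read.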

SK-OV-3 [1] = test: Antiproliferative activity against human SKOV3 cells after 48 hrs; type: functional, cell-based; conditions: SK-OV-3, 48 h; procedure, shortened: as §1
HeLa = test: Antiproliferative activity against human HeLa cells after 48 hrs; type: functional, cell-based; procedure, shortened: as §1
Bel-7402 = test: Antiproliferative activity against human Bel7402 cells after 48 hrs; type: functional, cell-based; conditions: Bel-7402, 48 h; procedure, shortened: as §1
Dihydrofolate reductase = molecular target: T1, Dihydrofolate reductase (Homo sapiens, UniProt P00374); test: Inhibition of human recombinant DHFR using dihydrofolate as substrate by spectrophotometric analysis
T1 sequence (P00374 whole entry): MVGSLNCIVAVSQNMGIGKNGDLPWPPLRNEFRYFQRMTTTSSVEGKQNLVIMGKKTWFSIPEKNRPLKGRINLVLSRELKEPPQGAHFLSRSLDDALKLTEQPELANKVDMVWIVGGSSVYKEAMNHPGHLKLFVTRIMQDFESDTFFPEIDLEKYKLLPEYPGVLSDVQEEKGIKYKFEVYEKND
Procedure, shortened: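 Recombinant human DHFR was followed spectrophotometrically in 0.1 mM dihydrofolate, 0.3 mM NADPH and 100 mM KCl, pH 7.5, at 32 °C.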

BGC-823 = test: Antiproliferative activity against human BGC823 cells after 48 hrs; type: functional, cell-based; conditions: BGC-823, 48 h; procedure, shortened: as §1
SK-OV-3 [2] = test: Ratio of MTX IC50 to compound IC50 for human SKOV3 cells; type: functional

Chain of Methionine synthase (Q99707 whole entry): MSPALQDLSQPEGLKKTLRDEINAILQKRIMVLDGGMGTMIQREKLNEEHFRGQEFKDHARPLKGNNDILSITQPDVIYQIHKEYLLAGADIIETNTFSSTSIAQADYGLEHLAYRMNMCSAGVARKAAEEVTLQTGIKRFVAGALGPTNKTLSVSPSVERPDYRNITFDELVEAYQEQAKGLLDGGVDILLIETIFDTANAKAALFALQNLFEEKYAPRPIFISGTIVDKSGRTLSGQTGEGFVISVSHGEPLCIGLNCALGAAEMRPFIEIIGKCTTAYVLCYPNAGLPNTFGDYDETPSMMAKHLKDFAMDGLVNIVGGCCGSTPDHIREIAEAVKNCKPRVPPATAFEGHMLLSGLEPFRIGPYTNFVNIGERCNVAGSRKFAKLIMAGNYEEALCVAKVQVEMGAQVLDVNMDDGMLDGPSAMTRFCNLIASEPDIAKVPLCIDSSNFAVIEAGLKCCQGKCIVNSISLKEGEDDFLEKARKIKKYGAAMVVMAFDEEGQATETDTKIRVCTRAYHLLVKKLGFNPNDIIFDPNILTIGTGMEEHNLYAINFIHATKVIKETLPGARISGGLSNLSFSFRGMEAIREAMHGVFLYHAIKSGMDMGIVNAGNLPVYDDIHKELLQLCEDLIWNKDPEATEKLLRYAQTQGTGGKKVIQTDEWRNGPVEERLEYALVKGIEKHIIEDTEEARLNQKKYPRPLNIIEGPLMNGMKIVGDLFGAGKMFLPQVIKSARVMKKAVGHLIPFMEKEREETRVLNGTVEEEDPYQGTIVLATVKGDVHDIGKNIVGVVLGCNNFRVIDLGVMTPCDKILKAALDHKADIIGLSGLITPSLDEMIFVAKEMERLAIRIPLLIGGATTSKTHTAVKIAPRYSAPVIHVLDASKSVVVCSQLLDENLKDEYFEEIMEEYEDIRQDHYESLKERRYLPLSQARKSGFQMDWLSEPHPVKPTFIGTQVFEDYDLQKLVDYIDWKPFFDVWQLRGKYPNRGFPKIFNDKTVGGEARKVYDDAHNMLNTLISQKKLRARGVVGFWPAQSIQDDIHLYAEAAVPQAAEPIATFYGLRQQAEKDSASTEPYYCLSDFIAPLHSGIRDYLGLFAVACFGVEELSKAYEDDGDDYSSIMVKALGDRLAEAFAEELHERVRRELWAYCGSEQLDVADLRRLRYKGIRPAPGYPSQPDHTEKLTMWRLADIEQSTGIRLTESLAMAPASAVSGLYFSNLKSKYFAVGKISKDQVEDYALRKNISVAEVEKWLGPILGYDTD

IC50 (KB) | IC50 (Methionine synthase) | IC50 (SK-OV-3 [1]) | IC50 (HeLa) | IC50 (Bel-7402) | IC50 (Dihydrofolate reductase) | IC50 (BGC-823) | Structure (SMILES) | Ratio IC50 (SK-OV-3 [2])
6.72 µM | 15.9 µM | 50.2 µM |  |  |  |  | C=CCN(CC1CCc2nc(N)nc(N)c2N1CC=C)c1ccc(C(=O)N[C@@H](CCC(=O)O)C(=O)O)cc1 (some centres undefined) | 
> 100 µM | 66.4 µM | 37.4 µM | 0.13 µM | 64.7 µM | 0.8 µM | 0.18 µM | Nc1nc(N)c2c(n1)CCC1CN(c3ccc(C(=O)N[C@@H](CCC(=O)O)C(=O)O)cc3)CN21 (some centres undefined) | 
> 100 µM | > 100 µM | 0.573 µM | 0.227 µM | 61.5 µM | 0.42 µM | 2.09 µM | C=CCN1c2c(N)nc(N)nc2CCC1CN(C)c1ccc(C(=O)N[C@@H](CCC(=O)O)C(=O)O)cc1 (some centres undefined) | 
> 100 µM | 27.8 µM | 0.87 µM |  |  |  |  | C=CCN1c2c(N)nc(N)nc2CCC1CNc1ccc(C(=O)N[C@@H](CCC(=O)O)C(=O)O)cc1 (some centres undefined) | 
2.7 µM | > 100 µM | 0.01 µM | 0.003 µM | 18.3 µM | 0.018 µM | 0.01 µM | Nc1nc(N)c2nc(CNc3ccc(C(=O)N[C@@H](CCC(=O)O)C(=O)O)cc3)ccc2n1 | 
0.336 µM | 55 µM | 0.45 µM | 0.434 µM | 0.325 µM | 1.07 µM | 0.289 µM | Cc1ccc(S(=O)(=O)N2c3c(N)nc(N)nc3CCC2CN(C)c2ccc(C(=O)N[C@@H](CCC(=O)O)C(=O)O)cc2)cc1 (some centres undefined) | 
> 130 µM | 8.11 µM | > 100 µM | 6 µM | 65.2 µM | 0.032 µM | 6.9 µM | CN(CC1CCc2nc(N)nc(N)c2N1C=O)c1ccc(C(=O)N[C@@H](CCC(=O)O)C(=O)O)cc1 (some centres undefined) | 
20 µM | 1.73 µM | 34.6 µM | 41.6 µM | 12.3 µM | > 100 µM | 27 µM | CC(=O)N(CC1CCc2nc(N)nc(N)c2N1C=O)c1ccc(C(=O)N[C@@H](CCC(=O)O)C(=O)O)cc1 (some centres undefined) | 
> 100 µM | 21 µM | > 100 µM |  |  |  |  | C=CCN1c2c(N)nc(N)nc2CCC1CNc1ccc(C(=O)N[C@@H](CCC(=O)O)C(=O)O)cc1Br (some centres undefined) | 
> 100 µM | 1.43 µM | 0.042 µM |  |  |  |  | Nc1nc(N)c2c(n1)CCC(CNc1ccc(C(=O)N[C@@H](CCC(=O)O)C(=O)O)cc1Br)N2CC(Br)CBr (some centres undefined) | 1.4
31.1 µM | > 100 µM | > 100 µM | > 100 µM | > 100 µM | 0.033 µM | > 100 µM | CC(=O)N(CC1CCc2nc(N)nc(N)c2N1)c1ccc(C(=O)N[C@@H](CCC(=O)O)C(=O)O)cc1 (mixture of isomers) | 
 | > 100 µM |  |  |  | 0.033 µM |  | CN(CC1CCc2nc(N)nc(N)c2N1)c1ccc(C(=O)N[C@@H](CCC(=O)O)C(=O)O)cc1 (mixture of isomers) | 
20.9 µM |  | 0.06 µM |  |  |  |  | CN(Cc1cnc2nc(N)nc(N)c2n1)c1ccc(C(=O)N[C@@H](CCC(=O)O)C(=O)O)cc1 [METHOTREXATE] | 

Structure (SMILES) | IC50 (KB) | IC50 (Methionine synthase) | IC50 (SK-OV-3 [1]) | IC50 (HeLa) | IC50 (Bel-7402) | IC50 (Dihydrofolate reductase) | IC50 (BGC-823) | Ratio IC50 (SK-OV-3 [2])
Nc1nc(N)c2c(n1)CCC(CNc1ccc(C(=O)N[C@@H](CCC(=O)O)C(=O)O)cc1)N2 (mixture of isomers) | > 100 µM | 87.9 µM | 0.24 µM |  |  |  |  | 
